# Screens deposited in PubChem BioAssay by Broad Institute.
# Only some compounds are listed: those with a hit (about 5.8% of all), similar ones and a draw of the others.
# GASC1 inh = inhibitors of GASC-1 (KDM4C) histone demethylase, primary screen, biochemical, single concentration HTS | 96,000 tested, 0.15% active | Lysine-specific demethylase 4C (Homo sapiens), Q9H3R0 | inhibition, % at 12.5 µM | AID 720574, 2013 | GST-KDM4C 2-372, H3K9me3 peptide, LANCE TR-FRET;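 active means mean replicate inhibition above about 25%, with at least 55% of replicates also reaching it, limit read from the data, passing the limit was not always enough; inconclusive means only one of those two conditions met; inactive means neither condition met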
#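 Test system – GST-tagged GASC-1 (JMJD2C) catalytic fragment, aa 2-372 · Medium – HEPES buffer, pH 7.5, plus ascorbate · Reagent – H3K9me3 peptide with Fe(II)/2OG · Compound – one test concentration per compound · Timing – 30 min reaction, 60 min detection, RT · Technique – TR-FRET with Eu antibody and ULight streptavidin, EDTA stop · Read-out basis – inhibition from TR-FRET ratio decrease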
# Pf Dd2 growth = P. falciparum Dd2 growth inhibitors, primary screen, SYBR Green fluorescence, single dose replicates. 72 h; stronger effect = lower value. activity change, % at 10 µM. 94,000 tested, 2.3% active. AID 1159554, 2015; in the data active means activity change below about -80%; inconclusive means no clear call, values can overlap the other calls
# T cruzi growth-1 = T. cruzi intracellular proliferation inhibitors, primary screen, cell-based, beta-gal Tulahuen parasites, NIH3T3 host, luminescence; T. cruzi beta-gal in NIH3T3, GalScreen luminescence, 90 h; 77,000 tested, 5.9% active; inhibition, % at 8.34 µM;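 active means mean inhibition above about 93%, with at least 55% of replicates each passing it, limit read from the data, passing the limit was not always enough; inconclusive means only one of those two conditions holds; inactive means neither condition holds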
# IDH1 mut inh = inhibitors of IDH1 R132H reductase, primary screen, biochemical, plate reader, single point. diaphorase/resazurin fluorescence, 60 min. inhibition, % at 10 µM. 70,000 tested, 0.18% active. AID 624101, 2012; in the data active means inhibition above about 34%; inconclusive means no clear call, values can overlap the other calls; inactive means below about 11%;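 further: 0% = DMSO and 100% = no enzyme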
# Target sequence (O75874 whole entry R132H): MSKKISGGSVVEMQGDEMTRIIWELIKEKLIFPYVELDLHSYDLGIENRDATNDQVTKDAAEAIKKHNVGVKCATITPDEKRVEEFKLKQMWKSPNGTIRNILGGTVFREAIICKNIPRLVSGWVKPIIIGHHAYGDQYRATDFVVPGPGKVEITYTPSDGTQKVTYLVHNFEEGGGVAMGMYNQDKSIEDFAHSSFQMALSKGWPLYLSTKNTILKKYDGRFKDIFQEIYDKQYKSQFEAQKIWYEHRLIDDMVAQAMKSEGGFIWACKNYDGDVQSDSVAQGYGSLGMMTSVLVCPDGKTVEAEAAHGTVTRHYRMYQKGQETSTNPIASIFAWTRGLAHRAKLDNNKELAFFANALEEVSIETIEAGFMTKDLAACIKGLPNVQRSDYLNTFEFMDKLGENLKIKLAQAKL
# T cruzi growth-2 = T. cruzi intracellular proliferation inhibitors, confirmation, cell-based, NIH3T3 host, beta-gal parasite, luminescence, cherry-pick; shares compounds with T cruzi growth-1; T. cruzi beta-gal in NIH3T3, GalScreen luminescence, 90 h; inhibition, % at 8.35 µM; 5,600 tested, 72% active; AID 651739, 2012;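 active means mean replicate inhibition above about 95% and at least 55% of replicates individually reaching it, limit read from the data; inconclusive means only one of the two criteria is met; inactive means neither criterion is met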
# T cruzi growth-3 = inhibitors of intracellular T. cruzi replication, confirmation, NIH3T3 host cells, beta-gal parasites, cherry-pick, set 2. shares compounds with T cruzi growth-1. T. cruzi beta-gal in NIH3T3, GalScreen luminescence, 90 h. inhibition, % at 2.09 µM. 5,600 tested, 21% active. AID 651740, 2012;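 active means mean inhibition above about 95%, with at least 55% of replicates also reaching it, limit read from the data; inconclusive means meets just one of the two conditions; inactive means meets neither condition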;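 further: plate controls were neutral control median for no effect and positive control median for full effect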
# 3T3 cytotox = cytotoxicity in mouse NIH/3T3 fibroblasts, confirmation, cytotoxicity control for T. cruzi proliferation inhibitor project, cell-based, cherry-pick, single point; shares compounds with T cruzi growth-1; NIH/3T3 viability, CellTiter-Glo ATP luminescence, 90 h; cytotoxicity (signal decrease), % at 8.35 µM; 5,600 tested, 14% active; AID 651742, 2012;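 active means mean signal decrease across replicates above about 35% based on untreated-well scatter, with enough replicates individually passing, limit read from the data; inconclusive means no rule stated though some were filed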;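 further: 0% = median of neutral control wells and 100% = median of positive control wells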
# 3T3 cytotox 2 = NIH/3T3 fibroblast cytotoxicity, confirmation, cytotoxicity control, cell-based, cherry-pick, single point, set 2; NIH/3T3 viability, CellTiter-Glo ATP luminescence, 90 h; shares compounds with T cruzi growth-1; inhibition, % at 24.9 µM; 5,600 tested, 56% active;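 active means mean loss of cell viability signal at or above a set limit, and enough replicates individually reaching it; inconclusive means meets only the mean limit or only the replicate share; inactive means meets neither condition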;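 further: 0% = median of neutral control wells and 100% = median of positive control wells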
# Active calls of the source: *; u = inconclusive; x = not tested or not shown.
SMILES,GASC1 inh,Pf Dd2 growth,T cruzi growth-1,IDH1 mut inh,T cruzi growth-2,T cruzi growth-3,3T3 cytotox,3T3 cytotox 2
COc1ccc(S(=O)(=O)N(C)C[C@H]2OCCCC[C@H](C)Oc3ccc(NC(=O)Nc4cccc5ccccc45)cc3C(=O)N([C@@H](C)CO)C[C@@H]2C)cc1,-4,-71,75,x,x,x,x,x
COc1ccc(S(=O)(=O)N(C)C[C@H]2OCCCC[C@H](C)Oc3ccc(NC(=O)Nc4ccccc4)cc3C(=O)N([C@@H](C)CO)C[C@@H]2C)cc1,7,-76,105*,4,110*,67,18,8
COc1cccc(S(=O)(=O)NCc2ccc(C(=O)O)cc2)c1,x,x,x,0,x,x,x,x
Cc1ccc(S(=O)(=O)Nc2ccc3c(c2)C(=O)N([C@H](C)CO)C[C@@H](C)[C@@H](CN(C)Cc2ccc(Cl)c(Cl)c2)O3)cc1,-1,-2,u,0,95*,56,65*,105*
COc1ccc(C#Cc2ccc3c(c2)[C@H]2[C@H](CCN2C(=O)C2CCCCC2)[C@@H](CO)N3)cc1,0,-55,84,x,x,x,x,x
Cc1ccccc1S(=O)(=O)N1CC[C@@H]2[C@@H](CO)Nc3ccc(-c4cccc(C#N)c4)cc3[C@@H]21,-2,-62,33,x,x,x,x,x
Cn1cnc(S(=O)(=O)N2CC[C@H]3[C@H](CO)Nc4ccc(-c5ccccc5)cc4[C@H]32)c1,1,7,101*,x,103*,62,-14,9
COc1ccc(S(=O)(=O)n2cc(-c3ccc(C)cc3)c(N)n2)c(OC)c1,x,x,x,0,x,x,x,x
COc1cccc(C#Cc2ccc([C@@H]3[C@@H](C#N)N(C(=O)c4ccccn4)[C@@H]3CO)cc2)c1,-3,-28,108*,x,108*,78,1,-32
O=C(c1cccnc1)N1CCCCN2[C@H](CO)[C@@H](c3ccc(C#Cc4ccccn4)cc3)[C@H]2C1,0,34,38,x,x,x,x,x
CC(NS(=O)(=O)c1ccc(F)cc1)C(=O)Nc1ccc(F)c(Cl)c1 (stereo not given),x,x,x,0,x,x,x,x
C[C@@H]1CN([C@H](C)CO)C(=O)c2cccc(NC(=O)c3ccncc3)c2O[C@H]1CN(C)Cc1ccc(-c2ccccc2)cc1,1,-79,107*,x,94,85,50*,41*
C[C@H](CO)N1C[C@H](C)[C@@H](CN(C)Cc2ccccc2F)Oc2cc(C3=CCCC3)ccc2S1(=O)=O,5,-19,u,1,97*,52,-7,105*
COc1cccc(-c2ccc([C@H]3[C@@H](CO)N4CCCCN(Cc5cncnc5)C[C@@H]34)cc2)c1,-2,13,88,x,x,x,x,x
N#C[C@@H]1[C@H](c2ccc(C#CC3CCCC3)cc2)[C@@H](CO)N1C(=O)Nc1ccc(F)cc1,-2,-9,98*,x,99*,95,2,107*
Cc1ccc(S(=O)(=O)N(C)C[C@H]2OCCCC[C@H](C)Oc3ccc(NC(=O)Nc4ccc(F)cc4)cc3C(=O)N([C@H](C)CO)C[C@@H]2C)cc1,-1,-68,x,0,x,x,x,x
C[C@@H]1CN([C@@H](C)CO)C(=O)c2cc(NC(=O)Cc3cn(C)c4ccccc34)ccc2O[C@@H]1CN(C)Cc1ccc(Cl)c(Cl)c1,-1,-20,84,-6,x,x,x,x
C[C@H](CO)N1C[C@H](C)[C@H](CN(C)S(=O)(=O)c2ccc(F)cc2)Oc2ncc(C#Cc3ccccc3)cc2C1=O,-3,-67,106*,0,u,77,7,28*
CCCC#Cc1cnc2c(c1)C(=O)N([C@H](C)CO)C[C@@H](C)[C@@H](CN(C)S(=O)(=O)c1cccc(OC)c1)O2,0,-16,104*,0,99*,62,37*,65*
COc1ccc([N+](=O)[O-])cc1N(CC(=O)Nc1cc(Cl)ccc1Cl)S(C)(=O)=O,x,x,x,0,x,x,x,x
COc1ccc(S(=O)(=O)N(C)C[C@H]2OCCCC[C@H](C)Oc3ccc(NS(=O)(=O)c4ccc(C)cc4)cc3C(=O)N([C@H](C)CO)C[C@H]2C)cc1,-1,-83*,u,x,107*,93,-7,12
O=C(O)CCCCCC(=O)N/N=C/c1cc(O)ccc1Br,x,x,x,5,x,x,x,x
CC(C)NC(=O)N1CCCCN2[C@H](C1)[C@@H](c1ccc(C#Cc3ccccc3)cc1)[C@@H]2CO,-1,4,76,x,x,x,x,x
CC=Cc1ccc2n(c1=O)C[C@@H]1[C@@H](CO)[C@H](C(=O)NCCc3ccncc3)N(CCC(F)(F)F)[C@H]21 (mixture of isomers),2,2,108*,x,-49,-39,-30,5
C[C@@H]1CN([C@@H](C)CO)S(=O)(=O)c2ccc(C#CCN(C)C)cc2O[C@@H]1CN(C)Cc1ccccn1,8,-30,u,-3,82,68,31,28*
SMILES,GASC1 inh,Pf Dd2 growth,T cruzi growth-1,IDH1 mut inh,T cruzi growth-2,T cruzi growth-3,3T3 cytotox,3T3 cytotox 2
CC(C)=CCC[C@H](C)C/C=N/NC(=O)CCCCCCC(=O)NO,x,x,x,0,x,x,x,x
CCC(=O)N1C[C@H]2[C@@H](c3ccccc31)[C@@H](CO)N2C(=O)CC,-1,-21,60,x,x,x,x,x
C[C@H](CO)N1C[C@H](C)[C@@H](CN(C)C(=O)Nc2cccc(Cl)c2Cl)OCc2ccccc2-c2c(n(C)c3ccccc23)C1=O,-5,-46,x,x,x,x,x,x
C[C@@H]1CCCCO[C@@H](CN(C)C(=O)CCC(F)(F)F)[C@@H](C)CN([C@@H](C)CO)C(=O)c2cc(NC(=O)Nc3ccc4c(c3)OCO4)ccc2O1,17,-11,-2,-2,x,x,x,x
CCCNC(=O)[C@H]1[C@H](CO)[C@H]2Cn3c(ccc(C4=CCCC4)c3=O)[C@H]2N1C(=O)c1cnccn1,2,-4,99*,x,33,-7,5,7
C[C@@H]1CN([C@@H](C)CO)C(=O)c2c(c3ccccc3n2C)-c2ccccc2CO[C@@H]1CN(C)S(=O)(=O)c1ccc([N+](=O)[O-])cc1,0,-77,x,x,x,x,x,x
O=C(c1cccc(F)c1)N1CCCCN2[C@H](CO)[C@H](c3ccc(-c4cncnc4)cc3)[C@H]2C1,1,14,u,x,71,47,17,15
Cc1cccc(-c2ccc([C@H]3[C@@H](CO)N4CCCCN(Cc5ccncc5)C[C@@H]34)cc2)c1,4,-2,103*,x,111*,68,25,105*
